Data reported in publication PMC11324745 (Nature Communications, 2024).

Tests used:
Brca1^Δ11;Δ11 MEFs = conditions: cited from earlier work
Brca1^cc/cc MEFs = assay: Colony survival assay, Brca1 cc/cc MEFs; format: cell-based, mouse; conditions: vs Brca1-WT MEFs
[1] = tested on: DLD1 BRCA2-KO (BRCA2 -/-, null) cells; assay: Colony survival assay, DLD1 BRCA2-KO; format: cell-based; conditions: DLD1 isogenic pair, vs BRCA2-WT
How it was run: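 Isogenic pairs (DLD1 in RPMI; HCT 116 in DMEM; each with 10% FBS, glutamine, non-essential amino acids) seeded in 24-well plates: 800 cells/well for BRCA-null and 200 cells/well for wild-type. Test compound exposure with medium changed every 2–3 days for 10–12 days. Fixed in water:ethanol:acetic acid 5:4:1, stained with 0.5% crystal violet for 2 h, colonies counted manually. Mean ± S.E.M.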

BRCA1-deficient cells = conditions: read-out: IC50 in BRCA1-deficient cells; cited from earlier work
Polθ-hel = Polθ-hel (Homo sapiens, UniProt O75417); conditions: cited from earlier work
Polθ-hel, sequence (O75417 1-894): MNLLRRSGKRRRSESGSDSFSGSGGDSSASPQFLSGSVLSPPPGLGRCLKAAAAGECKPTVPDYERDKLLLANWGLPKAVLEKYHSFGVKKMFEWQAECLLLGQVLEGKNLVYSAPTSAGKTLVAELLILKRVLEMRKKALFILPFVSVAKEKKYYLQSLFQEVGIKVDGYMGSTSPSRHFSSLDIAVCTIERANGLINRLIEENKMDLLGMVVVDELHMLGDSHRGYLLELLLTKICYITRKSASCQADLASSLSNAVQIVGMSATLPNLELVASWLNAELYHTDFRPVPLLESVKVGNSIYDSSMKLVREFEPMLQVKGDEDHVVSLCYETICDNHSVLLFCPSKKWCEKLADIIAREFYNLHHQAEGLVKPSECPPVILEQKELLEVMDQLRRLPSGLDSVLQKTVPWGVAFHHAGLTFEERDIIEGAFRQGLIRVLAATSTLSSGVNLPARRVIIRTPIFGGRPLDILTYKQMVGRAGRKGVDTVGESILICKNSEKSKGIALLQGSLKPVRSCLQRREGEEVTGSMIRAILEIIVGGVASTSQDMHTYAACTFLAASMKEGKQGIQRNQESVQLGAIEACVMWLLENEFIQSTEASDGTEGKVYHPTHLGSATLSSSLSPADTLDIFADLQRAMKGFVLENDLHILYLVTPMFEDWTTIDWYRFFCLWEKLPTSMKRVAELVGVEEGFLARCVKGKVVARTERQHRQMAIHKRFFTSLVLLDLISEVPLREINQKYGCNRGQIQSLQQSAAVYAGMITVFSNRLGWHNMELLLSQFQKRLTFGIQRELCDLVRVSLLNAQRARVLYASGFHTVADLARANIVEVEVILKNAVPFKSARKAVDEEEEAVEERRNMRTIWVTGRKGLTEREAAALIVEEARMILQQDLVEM

| Structure (SMILES) | activity against Brca1 Δ11 MEFs (Brca1^Δ11;Δ11 MEFs) | colony survival, killing of Brca1 cc/cc MEFs (Brca1^cc/cc MEFs) | colony survival, killing of BRCA2-KO cells [1] | IC50 (BRCA1-deficient cells) [µM] | inhibition of Polθ-hel ssDNA binding (Polθ-hel) |
| --- | --- | --- | --- | --- | --- |
| Cc1cccc(N(C)C(=O)[C@@H]2[C@H](O)CCN2c2nc(C)cc(C(F)(F)F)c2C#N)c1 [ART558] | relatively modest activity |  |  |  |  |
| CO[C@@H]1[C@@H](OC(N)=O)[C@@H](O)[C@H](Oc2ccc3c(O)c(NC(=O)c4ccc(O)c(CC=C(C)C)c4)c(=O)oc3c2C)OC1(C)C [Novobiocin] |  | no preferential killing of these cells up to 10 μM | selective killing of BRCA2-KO cells at significantly higher concentrations | 50 to 100 | inhibits Polθ-hel ssDNA binding |
